Ki and EC50 data for 6 compounds are collected here from ChEMBL document CHEMBL1138440, “Phosphorous acid analogs of novel P2-P4 macrocycles as inhibitors of HCV-NS3 protease” (Bioorg Med Chem Lett, 2009).

In general, Ki refers to the equilibrium dissociation constant of an inhibitor or competing ligand from its target. Read a low Ki as higher affinity. A word on the EC50: it is the midpoint of the concentration-response curve.

Assay [1] deals with Hepatitis C virus. Put plainly: Inhibition of HCV genotype 1b NS3/4A protease. Set-up: species or system Hepatitis C virus subtype 1b. In short, it runs like this:
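Full-length HCV NS3/4A protease; inhibition reported as Ki. Mean of at least three independent experiments.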

Assay [2] concerns Hepatitis C virus. Put plainly: Antiviral activity against HCV infected in human HuH7 cells by subgenomic replication assay in presence of 10% fetal calf serum. The class given is functional, organism-based, Hepacivirus hominis. The following applies: Huh-7. In short, it runs like this: (§1)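 HCV replicon replication assay in Huh-7 cells; EC50 is the concentration giving 50% inhibition of replication. Run with 10% fetal calf serum (low serum) or 50% normal human serum (to gauge protein binding). Mean of at least three independent experiments.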

In assay [3] the test system is Hepatitis C virus. Nature of the assay: Antiviral activity against HCV infected in human HuH7 cells by subgenomic replication assay in presence of 50% normal human serum. The class given is functional, organism-based, Hepacivirus hominis, Huh-7. In outline: as §1

As to `C=C[C@H]1C[C@]1(NC(=O)[C@@H]1C[C@@H]2CN1C(=O)[C@H](C(C)(C)C)NC(=O)OCC(C)(C)CCCCc1cccc3c1CN(C3)C(=O)O2)C(=O)O`, the inhibition constant Ki with Hepatitis C virus [1] is 2800 nM.
Same read-out and setting: under `C=CC1CC1(NC(=O)[C@@H]1C[C@@H]2CN1C(=O)[C@H](C(C)(C)C)NC(=O)OCC(C)(C)CCCCc1cccc3c1CN(C3)C(=O)O2)P(=O)(O)O` (mixture of isomers) stands 16 nM.
In the assay on Hepatitis C virus [1], `C=CC1CC1(NC(=O)[C@@H]1C[C@@H]2CN1C(=O)[C@H](C(C)(C)C)NC(=O)OCC(C)(C)CCCCc1cccc3c1CN(C3)C(=O)O2)P(=O)(O)OCC` (mixture of isomers) came in with a Ki of 70 nM. The EC50 with Hepatitis C virus [2] came to 660 nM; in the assay with Hepatitis C virus [3] (Hepatitis C virus, Huh-7), 2400 nM.
In turn, `C=CC1CC1(NC(=O)[C@@H]1C[C@@H]2CN1C(=O)[C@H](C(C)(C)C)NC(=O)OCC(C)(C)CCCCc1cccc3c1CN(C3)C(=O)O2)P(=O)(OCC)OCC` (stereo in doubt) came in with a Ki in the assay with Hepatitis C virus [1] of 2900 nM. The EC50 in the assay on Hepatitis C virus [3] (huh-7) amounted to 20000 nM.
Take `C=CC1CC1(NC(=O)[C@@H]1C[C@@H]2CN1C(=O)[C@H](C(C)(C)C)NC(=O)OCC(C)(C)CCCCc1cccc3c1CN(C3)C(=O)O2)P(C)(=O)O` (mixture of isomers): the Ki in the assay on Hepatitis C virus [1] worked out at 2 nM. Besides, the EC50 with Hepatitis C virus [2] came to 500 nM; with Hepatitis C virus [3] (Hepatitis C virus, Huh-7) it was 250 nM.
In the case of `C=CC1CC1(NC(=O)[C@@H]1C[C@@H]2CN1C(=O)[C@H](C(C)(C)C)NC(=O)OCC(C)(C)CCCCc1cccc3c1CN(C3)C(=O)O2)P(=O)(OCC)OCC` (single isomer, unassigned), the 50% effective concentration (EC50) came out at 20000 nM in the assay on Hepatitis C virus [2] and 15000 nM with Hepatitis C virus [3] (Hepatitis C virus, Huh-7).
